The values below come from PubChem BioAssay.

The structures appear in SMILES notation. Activity calls are given as the source filed them.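 The calls were made as follows, unless noted: active = viability at or below 30% in both replicate assays; inconclusive = viability at or below 30% in just one of the two assays; inactive = the rest.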

The first test can be described thus: HUVEC growth inhibition – cell-based, human, primary screen (AID 575).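 Also: 100% = median of untreated cell wells with 0.1% DMSO on each plate.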 The settings on record: HUVEC proliferation, CellTiter-Glo luminescence, 72 h; at 10 µM; hits give low values. Summed up: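 System: primary human umbilical vein endothelial cells; Quantity: 1250 endothelial cells in each well; Buffer or medium: supplemented EBM, 2% fetal bovine serum; Doses: one dose, 10 µM final, 0.1% DMSO; Incubation: 72 h compound incubation; Technique: ATP-based CellTiter-Glo luminescent read; Evaluation: percent of median DMSO-control luminescence; Controls: vehicle and MePR control wells.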
Turning to `CCOC(=O)C1CCN(C(=O)CN(c2ccc(Cl)c(C(F)(F)F)c2)S(C)(=O)=O)CC1`, the viability was 107% (inactive).

`CCOc1ccccc1C(=O)Nc1cc(=O)n(C)c(=O)n1C`: the viability was 86.8% (inactive).

In the case of `Cc1ccc(-c2cc3nc4c(c(=O)n3[nH]2)CCCC4)cc1`, the viability is 88.7% (inactive).

Turning to `CCOC(=O)C(C)Sc1nnc(Cc2cc(=O)[nH]c(=O)[nH]2)n1-c1ccc(Cl)cc1` (stereo not given), the viability was 102% (inactive).

`c1nc(NCC2CCCO2)c2[nH]cnc2n1` (stereo not given): the viability is 93.4% (inactive).

Consider `O=C(Nc1ccc(Cl)cn1)c1cccnc1`, for which the viability was 81.6% (inactive).

For `O=C1c2ccccc2C(=O)N1C/C=C/CN1C(=O)c2ccccc2C1=O`, the viability was 86.5% (inactive).

For the compound `O=c1oc2c3c4c(cc2cc1-c1nc2ccccc2[nH]1)CCCN4CCC3`, the viability was 71.7% (inactive).

Consider `CCCCC(=O)NCCc1cc2c(C)ccc(C)c2[nH]c1=O`, for which the viability was 119% (inactive).

Regarding `O=C(NCc1ccc(F)cc1)c1cc2ccccn2n1`, the viability was 99% (inactive).

As to `COc1cccc(C2C3=C(N=C4SCC(=O)N42)c2ccccc2CC3)c1OC` (stereo not given), the viability was 65.7% (inactive).

Turning to `CCOC(=O)N1CCC(c2cc(=O)n3[nH]c(C)c(-c4ccc(F)cc4)c3n2)CC1`, the viability was 7% (active).

With `C=CCn1c(=O)n(CCOC)c(=O)c2sc3ccccc3c21`, the viability is 87.4% (inactive).

For the compound `Cc1ccc2cc(CCNC(=O)C(C)C)c(=O)[nH]c2c1C`, the viability is 99.4% (inactive).

Take `COc1ccc(S(=O)(=O)N2CCCC2C(=O)Nc2ccc(O)cc2)cc1` (stereo not given): the viability was 92.6% (inactive).

Take `Cc1cccc(-n2ncc3c(NCc4cccnc4)ncnc32)c1`: the viability is 99.3% (inactive).

Consider `COc1cccc(NC(=O)C2CCCN(S(=O)(=O)c3cccc4cccnc34)C2)c1` (stereo not given), for which the viability is 77.8% (inactive).

As to `CCc1nnc(NC(=O)COC(=O)CN2C(=O)c3ccccc3C2=O)s1`, the viability was 104% (inactive).

Regarding `O=C(C1CCN(c2nnc(-n3cccc3)s2)CC1)N1CCc2ccccc2C1`, the viability is 58.6% (inactive).

For the compound `Cc1c(C(=O)NC2CC2)oc2ccc(S(=O)(=O)N3CCCCCC3)cc12`, the viability was 96.8% (inactive).

`Cc1sc2nc(SCC(=O)NCCO)n(C)c(=O)c2c1C`: the viability is 104% (inactive).

As to `S=c1[nH]nc(-c2ccccc2)n1C1C=CCCC1` (stereo not given), the viability is 97.4% (inactive).

On to `c1ccc(N2CCN(Cc3cn4cccnc4n3)CC2)cc1`, for which the viability is 97.2% (inactive).

With `CCCCc1ccc(NC(=O)C2CCCO2)cc1` (stereo not given), the viability was 93.5% (inactive).

Turning to `Cc1[nH]c2ccccc2c(=O)c1CN1CCCCC1`, the viability was 101% (inactive).

With `Cc1ccccc1-n1c(Cn2c(=O)sc3ccccc32)nnc1SCC(=O)N1CCCC1`, the viability was 98% (inactive).

In the case of `COc1ccccc1-n1c(=O)[nH]c2c(C(N)=O)nc(CC(C)C)nc21`, the viability is 96.8% (inactive).

`Cc1ccccc1-c1nc(CN2CCC(C(=O)N3CCC(C(N)=O)CC3)CC2)c(C)o1`: the viability is 105% (inactive).

For the compound `CCCCN(CC)CCCNC(=O)c1cc2c(=O)n(C)c3ccccc3c2n1C`, the viability was 67.5% (inactive).

With `Cc1nn(-c2ccc(F)cc2)c2c1cc(C#N)c1nc3ccccc3n12`, the viability is 56.2% (inactive).

With `CCCn1c(OC)nc2c1c(=O)n(C)c(=O)n2C`, the viability was 83.2% (inactive).

On to `CCOC(=O)Cc1ccc(NS(=O)(=O)c2ccc(SC)cc2)cc1`, for which the viability was 67.9% (inactive).

On to `CC(C)Sc1nc2c(c(=O)n1-c1ccc(F)cc1)SCC2`, for which the viability is 87.6% (inactive).

With `COc1cccc(C2CC(c3c(Cl)cccc3Cl)n3nc(N)nc3N2)c1` (stereo not given), the viability is 81.2% (inactive).

For `Cc1cccc(OCCNC(=O)c2ncn[nH]2)c1`, the viability was 92.5% (inactive).

Turning to `COc1ccc(S(=O)(=O)N2CCN(c3ccc(C)cc3C)CC2)cc1OC`, the viability is 73.8% (inactive).

Take `CS(=O)(=O)NCCSCc1c(F)cccc1Cl`: the viability is 100% (inactive).

With `CC(C)CCNC(=O)Cn1c(NCCC(C)C)nc2c1c(=O)n(C)c(=O)n2C`, the viability was 102% (inactive).

Consider `CCOC(=O)N1CCC(NC(=O)C2CCCN(C(=O)c3cc4sccc4n3C)C2)CC1` (stereo not given), for which the viability was 82.2% (inactive).

As to `CCOC(=O)N1CCC(NC(=O)c2cc(C(=O)NC3CCCC3)ccc2CO)CC1`, the viability was 97.4% (inactive).

A short description of the next test: growth inhibitors of H69AR lung tumor, primary screen, human, duplicate replicates (AID 580;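 active = viability at or under a set limit in both replicates, limit being median viability minus 3 SD, cut at about 48% in these data, passing the limit was not always enough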;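 also: 100% = mean luminescence of untreated wells and 0% = no signal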). The settings on record: H69AR lung tumor cells viability, ATP luminescence, 72 h; at 10 µM; hits give low values.
On to `CCOC(=O)C1CCN(C(=O)CN(c2ccc(Cl)c(C(F)(F)F)c2)S(C)(=O)=O)CC1`, for which the viability was 92.1% (inactive).

`CCOc1ccccc1C(=O)Nc1cc(=O)n(C)c(=O)n1C`: the viability was 88.1% (inactive).

For the compound `Cc1ccc(-c2cc3nc4c(c(=O)n3[nH]2)CCCC4)cc1`, the viability is 91.9% (inactive).

Take `CCOC(=O)C(C)Sc1nnc(Cc2cc(=O)[nH]c(=O)[nH]2)n1-c1ccc(Cl)cc1` (stereo not given): the viability is 103% (inactive).

On to `c1nc(NCC2CCCO2)c2[nH]cnc2n1` (stereo not given), for which the viability was 91.1% (inactive).

Regarding `O=C(Nc1ccc(Cl)cn1)c1cccnc1`, the viability was 70.1% (inactive).

Consider `O=C1c2ccccc2C(=O)N1C/C=C/CN1C(=O)c2ccccc2C1=O`, for which the viability is 82.8% (inactive).

Regarding `O=c1oc2c3c4c(cc2cc1-c1nc2ccccc2[nH]1)CCCN4CCC3`, the viability is 83.3% (inactive).

On to `CCCCC(=O)NCCc1cc2c(C)ccc(C)c2[nH]c1=O`, for which the viability was 85.1% (inactive).

In the case of `O=C(NCc1ccc(F)cc1)c1cc2ccccn2n1`, the viability is 98.2% (inactive).

Regarding `COc1cccc(C2C3=C(N=C4SCC(=O)N42)c2ccccc2CC3)c1OC` (stereo not given), the viability was 98.2% (inactive).

As to `CCOC(=O)N1CCC(c2cc(=O)n3[nH]c(C)c(-c4ccc(F)cc4)c3n2)CC1`, the viability was 21.3% (active).

Consider `C=CCn1c(=O)n(CCOC)c(=O)c2sc3ccccc3c21`, for which the viability is 86.8% (inactive).

In the case of `Cc1ccc2cc(CCNC(=O)C(C)C)c(=O)[nH]c2c1C`, the viability was 99% (inactive).

As to `COc1ccc(S(=O)(=O)N2CCCC2C(=O)Nc2ccc(O)cc2)cc1` (stereo not given), the viability was 98.4% (inactive).

`Cc1cccc(-n2ncc3c(NCc4cccnc4)ncnc32)c1`: the viability was 88% (inactive).

As for `COc1cccc(NC(=O)C2CCCN(S(=O)(=O)c3cccc4cccnc34)C2)c1` (stereo not given), the viability was 82.7% (inactive).

Regarding `CCc1nnc(NC(=O)COC(=O)CN2C(=O)c3ccccc3C2=O)s1`, the viability is 109% (inactive).

Consider `O=C(C1CCN(c2nnc(-n3cccc3)s2)CC1)N1CCc2ccccc2C1`, for which the viability was 77.9% (inactive).

Consider `Cc1c(C(=O)NC2CC2)oc2ccc(S(=O)(=O)N3CCCCCC3)cc12`, for which the viability was 83% (inactive).

On to `Cc1sc2nc(SCC(=O)NCCO)n(C)c(=O)c2c1C`, for which the viability was 88% (inactive).

`S=c1[nH]nc(-c2ccccc2)n1C1C=CCCC1` (stereo not given): the viability is 85% (inactive).

For `c1ccc(N2CCN(Cc3cn4cccnc4n3)CC2)cc1`, the viability is 97.6% (inactive).

For `CCCCc1ccc(NC(=O)C2CCCO2)cc1` (stereo not given), the viability is 103% (inactive).

With `Cc1[nH]c2ccccc2c(=O)c1CN1CCCCC1`, the viability was 90.5% (inactive).

Consider `Cc1ccccc1-n1c(Cn2c(=O)sc3ccccc32)nnc1SCC(=O)N1CCCC1`, for which the viability was 93.7% (inactive).

Regarding `COc1ccccc1-n1c(=O)[nH]c2c(C(N)=O)nc(CC(C)C)nc21`, the viability is 80.4% (inactive).

Turning to `Cc1ccccc1-c1nc(CN2CCC(C(=O)N3CCC(C(N)=O)CC3)CC2)c(C)o1`, the viability was 89.5% (inactive).

With `CCCCN(CC)CCCNC(=O)c1cc2c(=O)n(C)c3ccccc3c2n1C`, the viability was 70.1% (inactive).

In the case of `Cc1nn(-c2ccc(F)cc2)c2c1cc(C#N)c1nc3ccccc3n12`, the viability is 86.3% (inactive).

For the compound `CCCn1c(OC)nc2c1c(=O)n(C)c(=O)n2C`, the viability was 94.4% (inactive).

Consider `CCOC(=O)Cc1ccc(NS(=O)(=O)c2ccc(SC)cc2)cc1`, for which the viability is 86.7% (inactive).

Take `CC(C)Sc1nc2c(c(=O)n1-c1ccc(F)cc1)SCC2`: the viability is 88.5% (inactive).

With `COc1cccc(C2CC(c3c(Cl)cccc3Cl)n3nc(N)nc3N2)c1` (stereo not given), the viability is 83.6% (inactive).

Turning to `Cc1cccc(OCCNC(=O)c2ncn[nH]2)c1`, the viability is 91.9% (inactive).

Take `COc1ccc(S(=O)(=O)N2CCN(c3ccc(C)cc3C)CC2)cc1OC`: the viability was 97.2% (inactive).

In the case of `CS(=O)(=O)NCCSCc1c(F)cccc1Cl`, the viability was 102% (inactive).

Take `CC(C)CCNC(=O)Cn1c(NCCC(C)C)nc2c1c(=O)n(C)c(=O)n2C`: the viability was 93.7% (inactive).

With `CCOC(=O)N1CCC(NC(=O)C2CCCN(C(=O)c3cc4sccc4n3C)C2)CC1` (stereo not given), the viability was 94.8% (inactive).

With `CCOC(=O)N1CCC(NC(=O)c2cc(C(=O)NC3CCCC3)ccc2CO)CC1`, the viability is 92.8% (inactive).
